# Source: the array DNA melting data of Ke et al. (doi:10.1101/2024.01.08.574731)
# Assays:
# [1] = folding enthalpy; higher = less favourable; fluorescence melt of hairpins on a sequencing array, two-state fit; conditions: sodium 0.088 M
# In short: (§1)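 Hairpins were imaged by Cy3 fluorescence on a sequenced MiSeq flow cell with annealed Cy3 and quencher oligos, in 50 mM Na-HEPES pH 8.0, 25 mM NaCl, in 2.5 °C steps up to 60 °C. Bootstrapped two-state fits of normalised signals gave melting temperature and folding enthalpy. Four replicates were combined by inverse variance, and fitted temperatures were raised by 9.35 °C to match UV melts.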
# [2] = melting temperature; fluorescence melt of hairpins on a sequencing array, two-state fit, raised by 9.35 °C to match UV melts; conditions: sodium 0.088 M
# In short: as §1
Sequence,folding enthalpy [1] [kcal/mol],Tm [2] [°C]
GAGGGCGGAAACACCCCC (.(((.(....).))).),-16.4,30.9
GTGCAAGAAATTGCAC ((((((....)))))),-36.2,56.6
GGGAACGAAAGTTGTCCC ((((((....)))..))),-18.1,36.4
GGCCTCGAAAGAGCAGCC ((((((....)))..))),-22.3,47.6
GGCTAACCGAAAGGTGCC (((..(((....)))))),-22.4,53.6
GTACACGAAAGTGAATAC ((((((....)))..))),-10.6,28.6
GTGCCAGGAAACTAGCAC ((((.((....)).)))),-28.2,43.2
GACGCAGGAAACCGCATC ((.((.(....).)).)),-12.4,28.5
GCTAGGCGAAAGCAGAGC (((..((....))..))),-23.5,53.3
GCGAAAGGAAACCTTCGC (((((.(....).))))),-34.4,48.8
GTGTCCGAAAGGATACAC ((((((....)))..))),-18.7,49
GCGCACTCGAAAGAGCGC (((..(((....)))))),-23.6,57.1
GTACACGGAAACGTGTAC (((((((....))))))),-37.7,63.4
GATCCCATAAGGGATC ((((((....)))))),-39.4,63.9
GATAACGCGAAAGCGATC (((..(((....)))))),-10.2,24.1
GAGGTACGAAAGTACTC (((.(((....)))))),-13.6,45.8
GACACTGGAAACAGTGCC (.(((((....))))).),-14.8,43.2
GTTCTAGGAAACTAGGAC ((.((((....)))).)),-28.5,39.7
GATCGGATAGCCGATC ((((((....)))))),-29.6,55.4
GCCGCCGAAAGGCTAGGC ((((((....)))..))),-27.9,60.5
CTACGGAAACGTAG (((((....))))),-24.9,49.4
GAGGCCCGAAAGGGCTC (((.(((....)))))),-9.95,57.9
GCTTTGCGAAAGCATGGC ((..(((....)))..)),-16.7,49.5

Sequence,folding enthalpy [1] [kcal/mol],Tm [2] [°C]
GTGTGGGAAACCACAC ((((((....)))))),-39.2,63.4
GATCCTGACAAGGATC ((((((....)))))),-38,63
GATCCAAAGGTGGATC ((((((....)))))),-26.1,47
GCAACCCGAAAGGGATGC (((.(((....))).))),-32.9,63.5
GCGCGGCGAAAGCGTCGC (((..((....))..))),-19.8,63.2
GGGGTGGGAAACCGTCCC (((..((....))..))),-18.5,45.2
GATCATGCTGATGATC ((((((....)))))),-38.5,47.3
GGAGATTCGAAAGAATCC (((..(((....)))))),-13.3,38.7
GCCACACGAAAGTGGGC (((.(((....)))))),-24.6,60.4
GCCGTGACGAAAGTCGGC (((..(((....)))))),-23.3,57.1
GTCGACCGAAAGGTGAC (((.(((....)))))),-22.4,51.8
GATCCTGCAGAGGATC ((((((....)))))),-39.5,56
GGACTTCGAAAGAATCC (((.(((....)))))),-21.7,35.2
GATCGACGAAAGTCAATC (((.(((....))).))),-20.5,40.3
GACGACGAAAGTCAGTC ((((((....))).))),-24.9,54.1
GCTTTTGGAAACAAAAAC (.(((((....))))).),-13.2,26.6
GTACACGAAAGTGACTAC ((((((....)))..))),-15.4,37.2
GCTTATCGAAAGATCAGC (((.(((....))).))),-25.3,44
GTGTACGAAAGTAAGCAC ((((((....)))..))),-21.3,33.4
CCACAGAAATGTGG (((((....))))),-18.5,50.5
GTATGCGAAAGCAGTTAC ((((((....)))..))),-10.1,28.2
TGGTAGAAATACCA (((((....))))),-12.8,36.8
GTATCGCGAAAGCGTTAC (((.(((....))).))),-21.2,48.4

Sequence,folding enthalpy [1] [kcal/mol],Tm [2] [°C]
GAAAGACGAAAGTCATTC (((.(((....))).))),-21.1,38.2
GTGGTGCGAAAGCAACAC (((.(((....))).))),-28.8,68.9
GCATCGGGAAACCGATAC (.(((((....))))).),-13.7,41.5
GTCAGGGGAAACCCTGAC (((((((....))))))),-41.9,65.1
GTTATGCGAAAGCAGAAC (((.(((....))).))),-31.5,55.9
GCTCCGGGAAACCGGGGC ((.((((....)))).)),-43,63.8
GCCACGCGAAAGCGTAGC ((.((((....)))).)),-16.9,55.8
GACCGCGAAAGCGATGTC ((((((....)))..))),-14.9,44.3
GTAGGCTCGAAAGAGTAC (((..(((....)))))),-10.6,29.2
GGGTAGGGAAACCTATCC ((.((((....)))).)),-29.7,46.6
GGCGCTGGAAACGGCGTC (.(((.(....).))).),-28,54.3
GCGGAGTACCGC ((((....)))),-24.2,55.9
GACACTGGAAACAGCGTC (((.(((....))).))),-35.2,46.4
GATCTTGCCAAGATC ((((((...)))))),-26.1,47.5
GATAGGGGAAACCCTGTC ((.((((....)))).)),-25.4,43.7
GGATACGAAAGTAGGTCC ((((((....)))..))),-8.27,28.4
GCATTCGGAAACGGATGC ((((.((....)).)))),-36.9,54
GTACATCGAAAGATTAC (((.(((....)))))),-20.3,32.1
GAGTTAGCGAAAGCTCTC (((..(((....)))))),-11.5,35.1
GAATATGAAAATATTC ((((((....)))))),-24.6,39.8
GTAGCACGAAAGTGTTAC (((.(((....))).))),-29.2,51.5
GGGCTGCGAAAGCACCC (((.(((....)))))),-21.4,57.2
GCAACCGAAAGGTTTGC ((((((....))).))),-23.6,55.7

Sequence,folding enthalpy [1] [kcal/mol],Tm [2] [°C]
GCGAAACCGAAAGGTCGC (((..(((....)))))),-29.9,54.4
GGGCCGGCGAAAGCCCCC (((..(((....)))))),-11.2,51
GTTTGTGCGAAAGCAAAC (((..(((....)))))),-18.2,41.5
GTACTCGCGAAAGCGTAC (((..(((....)))))),-11.1,30.4
GATCCTCCGAAGGATC ((((((....)))))),-16.6,48.7
GCCTACCCGAAAGGGGGC (((..(((....)))))),-17.3,52.4
GCGACAGGAAACTATCGC ((((.((....)).)))),-31.9,43.7
GTGGTAGGAAACTACCGC (.(((((....))))).),-32.5,52.5
GGCCGCCGAAAGGCGCC (((.(((....)))))),-12.8,68.2
GCCGTAGGAAACTGCGGC ((((.((....)).)))),-37.3,61.6
GGGGTCGAAAGACGTCCC ((((((....)))..))),-18.5,42.4
GTGGGCGAAAGCCGCAC ((((((....))).))),-13.8,55.4
GGACTGGGAAACCGGTCC ((((.((....)).)))),-39.9,58.6
GCGTATGTACGC ((((....)))),-22.4,54.8
GCCACTCCGAAAGGAGGC (((..(((....)))))),-8.62,43.9
GATCACAATAGTGATC ((((((....)))))),-38.3,60.8
GCGGGACCCGC ((((...)))),-24.5,55.9
GAAACAGCGAAAGCTTTC (((..(((....)))))),-15.3,29.1
GTTCCCGAAAGGGACAAC ((((((....)))..))),-8.79,33.6
GACGACGAAAGTCTTGTC ((((((....)))..))),-16.2,40.3
GTTGGAGAAATCCAAC ((((((....)))))),-32,52
GCTCGGGCGAAAGCCAGC (((..(((....)))))),-8.16,52
GTCCGCGAAAGCGACGAC ((((((....)))..))),-14,57.6
